Data from ChEMBL document CHEMBL2177033, “N-substituted phenoxazine and acridone derivatives: structure-activity relationships of potent P2X4 receptor antagonists” (J Med Chem, 2012).

What was measured:
[1] = target: P2X purinoceptor 4 (Homo sapiens, UniProt Q99571); assay: Antagonist activity at human P2X4 receptor expressed in 1321N1 cells assessed as inhibition of ATP-induced cytosolic calcium influx preincubated at 10 uM for 30 mins before ATP treatment by Fluo-4 AM fluorescence method; type: functional, cell-based
Chain of P2X purinoceptor 4 (Q99571 whole entry): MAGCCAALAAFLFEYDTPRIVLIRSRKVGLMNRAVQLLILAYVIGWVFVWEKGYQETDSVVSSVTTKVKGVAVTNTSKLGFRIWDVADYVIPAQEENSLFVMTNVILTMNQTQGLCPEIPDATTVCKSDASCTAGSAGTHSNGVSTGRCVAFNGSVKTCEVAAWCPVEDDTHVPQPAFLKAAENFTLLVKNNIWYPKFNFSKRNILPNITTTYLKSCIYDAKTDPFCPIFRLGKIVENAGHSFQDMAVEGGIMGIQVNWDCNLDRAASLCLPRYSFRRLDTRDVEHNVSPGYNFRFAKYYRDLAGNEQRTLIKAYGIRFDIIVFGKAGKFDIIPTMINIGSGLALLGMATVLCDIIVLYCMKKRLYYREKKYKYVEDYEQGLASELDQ

[2] = Hydrolytic stability of the compound in DMSO/NaHCO3 at pH 8.4 after 6 hrs at 37 degC by LC-MS analysis; type: physicochemical; details: pH 8.4, 6 h
Method in brief: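 Compound solution stirred 6 h under one of three conditions: 100 μM in DMSO/aqueous HCl pH 1 (1:4) at room temperature; 100 μM in DMSO/HBSS pH 7.4 (1:4) at 80 °C; or 10 μM in DMSO/aqueous NaHCO3 pH 8.4 (2.5:97.5) at 37 °C.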

O=C(OCc1ccccc1)N1c2ccccc2Oc2ccccc21
inhibition [1]: 77%
Stability [2]: Stable
